Results taken from ChEMBL document CHEMBL1649427, “Inactivation of the glycoside hydrolase NagZ attenuates antipseudomonal beta-lactam resistance in Pseudomonas aeruginosa” (Antimicrob Agents Chemother, 2009).
Values after ≈ are worked out from the molar mass of the structure shown. Each block holds one molecule with its values, some of them ahead of it.

Assays:
[1] = system: Pseudomonas aeruginosa; assay: Ratio of MIC for Pseudomonas aeruginosa PAO1 harboring deltaampD::lox deltaampDh2::lox deltaampDh3::lox to MIC for Pseudomonas aeruginosa PAO1 harboring deltaampD::lox deltaampDh2::lox deltaampDh3::lox deltanagZ::Gm
[2] = system: Pseudomonas aeruginosa; assay: Antimicrobial activity against Pseudomonas aeruginosa PAO1 harboring deltaampD::lox deltaampDh2::lox deltaampDh3::lox deltanagZ::Gm after 18 hrs by Etest; type: functional; conditions: PAO1, 18 h
How it was run: (§1)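 Etest strips on Mueller-Hinton agar plates, run per the manufacturer's recommendations; MICs determined in triplicate.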

[3] = system: Pseudomonas aeruginosa; assay: Antimicrobial activity against Pseudomonas aeruginosa PAO1 after 18 hrs by Etest; type: functional; conditions: PAO1, 18 h
How it was run: (§2)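 Strains are P. aeruginosa PAO1 and its insertional nagZ-inactivated derivative. MICs were read from Etest strips on Mueller-Hinton agar, following the manufacturer's recommendations. Each determination was done in triplicate.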

[4] = system: Pseudomonas aeruginosa; assay: Antimicrobial activity against nagZ gene-deficient Pseudomonas aeruginosa PAO1 after 18 hrs by Etest; type: functional; conditions: PAO1, 18 h
How it was run: as §2

[5] = system: Pseudomonas aeruginosa; assay: Antimicrobial activity against Pseudomonas aeruginosa PAO1 harboring deltaampD::lox deltaampDh2::lox delta ampDh3::lox after 18 hrs by Etest; type: functional; conditions: PAO1, 18 h
How it was run: as §1

[6] = molecular target: Beta-hexosaminidase (Pseudomonas aeruginosa (strain ATCC 15692 / PAO1 / 1C / PRS 101 / LMG12228), UniProt Q9HZK0); assay: Inhibition of Pseudomonas aeruginosa PAO1 nagZ gene after 1.5 hrs by fluorescence spectrophotometry
Beta-hexosaminidase, sequence (Q9HZK0 whole entry): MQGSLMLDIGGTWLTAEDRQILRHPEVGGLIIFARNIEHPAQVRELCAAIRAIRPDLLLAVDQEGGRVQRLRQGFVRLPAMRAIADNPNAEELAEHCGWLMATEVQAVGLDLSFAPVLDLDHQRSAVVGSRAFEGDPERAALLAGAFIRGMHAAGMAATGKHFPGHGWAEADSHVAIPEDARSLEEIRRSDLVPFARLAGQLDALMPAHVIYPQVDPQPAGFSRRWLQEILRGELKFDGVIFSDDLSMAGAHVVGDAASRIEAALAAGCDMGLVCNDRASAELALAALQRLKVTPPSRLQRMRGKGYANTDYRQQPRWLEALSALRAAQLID
How it was run: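 Cultures in Mueller-Hinton broth were grown at 37°C to OD600 ~0.5, diluted to 0.25 and grown 1.5 h more. Cells were PBS-washed and sonicated. Lysate protein (15 μg) was incubated with 2 mM 4-MUGlcNAc in PBS pH 7.4 at 37°C for 1–8 h, then quenched with glycine-NaOH pH 10.7. 4-MU fluorescence was read at ex 360/em 450 nm, in triplicate, with heat-denatured lysate controls.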

[7] = system: Pseudomonas aeruginosa; assay: Antimicrobial activity against Pseudomonas aeruginosa PAO1 harboring deltaampD::lox deltaampDh2::lox delta ampDh3::lox and plasmid pUCP27 after 18 hrs by Etest; type: functional; conditions: PAO1, 18 h
How it was run: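 Etest strips on Mueller-Hinton agar supplemented with 75 μg/ml tetracycline to maintain the vector or complementation plasmid, run per the manufacturer's recommendations; triplicate determinations.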

[8] = system: Pseudomonas aeruginosa; assay: Antimicrobial activity against ampDh2 and ampDh3 gene-deficient Pseudomonas aeruginosa PAO1 after 18 hrs by broth microdilution method; type: functional; conditions: PAO1, 18 h
How it was run: (§3)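 Wells are then inoculated with 100 μl culture and incubated 18 h at 37°C. The MIC is the lowest concentration with no growth. Triplicate determinations.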

[9] = system: Pseudomonas aeruginosa; assay: Antimicrobial activity against ampDDh2 gene-deficient Pseudomonas aeruginosa PAO1 after 18 hrs by broth microdilution method in presence of 0.5 mM nagZ inhibitor EtBuPUG; type: functional; conditions: PAO1, 18 h
How it was run: as §3

[10] = system: Pseudomonas aeruginosa; assay: Antimicrobial activity against nagZ gene-deficient Pseudomonas aeruginosa PAO1 after 18 hrs by broth microdilution method; type: functional; conditions: PAO1, 18 h
How it was run: (§4)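 CLSI broth microdilution in cation-adjusted Mueller-Hinton medium with serial β-lactam dilutions. Each well holds 200 μl broth inoculated with ~10⁴ cells from starter cultures at OD600 ~0.5. Plates shaken at 37°C for 18 h. The MIC is read as the lowest antibiotic concentration showing no growth. Triplicate determinations.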

[11] = system: Pseudomonas aeruginosa; assay: Antimicrobial activity against ampDh2 gene-deficient Pseudomonas aeruginosa PAO1 after 18 hrs by broth microdilution method in presence of 0.5 mM nagZ inhibitor EtBuPUG; type: functional; conditions: PAO1, 18 h
How it was run: as §3

[12] = system: Pseudomonas aeruginosa; assay: Antimicrobial activity against ampD gene-deficient Pseudomonas aeruginosa PAO1 after 18 hrs by broth microdilution method in presence of 0.5 mM nagZ inhibitor EtBuPUG; type: functional; conditions: PAO1, 18 h
How it was run: as §3

[13] = system: Pseudomonas aeruginosa; assay: Antimicrobial activity against ampDDh3 gene-deficient Pseudomonas aeruginosa PAO1 after 18 hrs by broth microdilution method in presence; type: functional; conditions: PAO1, 18 h
How it was run: as §3

[14] = system: Pseudomonas aeruginosa; assay: Antimicrobial activity against ampDh2 gene-deficient Pseudomonas aeruginosa PAO1 using 30 ug/disk by agar diffusion method in presence of 0.5 mM nagZ inhibitor EtBuPUG; type: functional
How it was run: (§5)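 Cultures grown in Mueller-Hinton broth at 37°C to OD600 ~0.5, pelleted, resuspended in 2 ml broth and streaked on Mueller-Hinton agar. […] Inhibition zone diameter measured after overnight incubation at 37°C. Triplicate determinations.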

[15] = system: Pseudomonas aeruginosa; assay: Antimicrobial activity against Pseudomonas aeruginosa PAO1 after 18 hrs by using 30 ug/disk by agar diffusion method in presence of 0.5 mM nagZ inhibitor EtBuPUG; type: functional
How it was run: as §5

[16] = system: Pseudomonas aeruginosa; assay: Antimicrobial activity against ampDDh2 and ampDh3 gene-deficient Pseudomonas aeruginosa PAO1 after 18 hrs by broth microdilution method in presence of 0.5 mM nagZ inhibitor EtBuPUG; type: functional; conditions: PAO1, 18 h
How it was run: as §3

[17] = system: Pseudomonas aeruginosa; assay: Antimicrobial activity against ampDh2 gene-deficient Pseudomonas aeruginosa PAO1 after 18 hrs by broth microdilution method in absence of EtBuPUG; conditions: PAO1, 18 h
[18] = system: Pseudomonas aeruginosa; assay: Antimicrobial activity against ampDh2 and ampDh3 gene-deficient Pseudomonas aeruginosa PAO1 after 18 hrs by broth microdilution method in presence of 0.5 mM nagZ inhibitor EtBuPUG; type: functional; conditions: PAO1, 18 h
How it was run: as §3

[19] = system: Pseudomonas aeruginosa; assay: Antimicrobial activity against ampDDh2 and ampDh3 gene-deficient Pseudomonas aeruginosa PAO1 after 18 hrs using […] by agar diffusion method; type: functional
How it was run: as §5

[20] = system: Pseudomonas aeruginosa; assay: Antimicrobial activity against ampDDh2 gene-deficient Pseudomonas aeruginosa PAO1 after 18 hrs by broth microdilution method in presence; type: functional; conditions: PAO1, 18 h
How it was run: as §3

[21] = system: Pseudomonas aeruginosa; assay: Antimicrobial activity against Pseudomonas aeruginosa PAO1 after 18 hrs by broth microdilution method; type: functional; conditions: PAO1, 18 h
How it was run: as §4

[22] = system: Pseudomonas aeruginosa; assay: Antimicrobial activity against ampD gene-deficient Pseudomonas aeruginosa PAO1 after 18 hrs by broth microdilution method in absence of EtBuPUG; conditions: PAO1, 18 h
[23] = system: Pseudomonas aeruginosa; assay: Antimicrobial activity against ampDh3 gene-deficient Pseudomonas aeruginosa PAO1 after 18 hrs by broth microdilution method in presence of 0.5 mM nagZ inhibitor EtBuPUG; type: functional; conditions: PAO1, 18 h
How it was run: as §3

[24] = system: Pseudomonas aeruginosa; assay: Antimicrobial activity against ampDh3 gene-deficient Pseudomonas aeruginosa PAO1 after 18 hrs by broth microdilution method in presence; type: functional; conditions: PAO1, 18 h
How it was run: as §3

[25] = system: Pseudomonas aeruginosa; assay: Antimicrobial activity against Pseudomonas aeruginosa PAO1 after 18 hrs by broth microdilution method in presence of 0.5 mM nagZ inhibitor EtBuPUG; type: functional; conditions: PAO1, 18 h
How it was run: as §3

[26] = system: Pseudomonas aeruginosa; assay: Antimicrobial activity against ampDDh3 gene-deficient Pseudomonas aeruginosa PAO1 after 18 hrs by broth microdilution method in presence of 0.5 mM nagZ inhibitor EtBuPUG; type: functional; conditions: PAO1, 18 h
How it was run: as §3

[27] = system: Pseudomonas aeruginosa; assay: Antimicrobial activity against nagZ gene-deficient Pseudomonas aeruginosa PAO1 harboring plasmid pUCP27 after 18 hrs by broth microdilution method; type: functional; conditions: PAO1, 18 h
[28] = system: Pseudomonas aeruginosa; assay: Antimicrobial activity against Pseudomonas aeruginosa PAO1 harboring deltaampD::lox deltaampDh2::lox deltaampDh3::lox after 18 hrs by broth microdilution method; type: functional; conditions: PAO1, 18 h
How it was run: as §4

[29] = molecular target: Beta-lactamase (Pseudomonas aeruginosa (strain ATCC 15692 / PAO1 / 1C / PRS 101 / LMG12228)) (UniProt P24735); assay: Activity of beta-lactamase AmpC in Pseudomonas aeruginosa PAO1 harboring deltaampD::lox deltaampDh2::lox deltaampDh3::lox assessed as nitrocefin hydrolysis after 3 hrs by spectrophotometric analysis
Beta-lactamase (Pseudomonas aeruginosa (strain ATCC 15692 / PAO1 / 1C / PRS 101 / LMG12228)), sequence (P24735 27-397 limits assumed): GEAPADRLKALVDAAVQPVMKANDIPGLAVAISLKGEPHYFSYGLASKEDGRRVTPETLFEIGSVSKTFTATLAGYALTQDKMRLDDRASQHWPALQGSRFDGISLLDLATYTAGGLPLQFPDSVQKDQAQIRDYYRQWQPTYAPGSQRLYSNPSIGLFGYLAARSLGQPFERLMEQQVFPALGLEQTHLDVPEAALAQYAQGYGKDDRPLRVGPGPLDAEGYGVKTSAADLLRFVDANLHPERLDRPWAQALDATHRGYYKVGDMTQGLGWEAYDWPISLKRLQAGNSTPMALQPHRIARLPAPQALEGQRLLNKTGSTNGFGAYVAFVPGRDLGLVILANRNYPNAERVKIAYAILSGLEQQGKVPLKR
How it was run: (§6)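 Strains grown in Mueller-Hinton broth at 37°C to OD600 ~0.5, then cultured 3 h at 37°C with 50 μg/ml cefoxitin (induced) or without. Crude sonic lysates assayed in triplicate at 37°C by continuous assay: nitrocefin (initial 100 μM) hydrolysis followed at 485 nm for 5 min. Specific activity expressed as nmol nitrocefin hydrolyzed/min/mg protein.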

[30] = system: Pseudomonas aeruginosa; assay: Antimicrobial activity against Pseudomonas aeruginosa PAO1 harboring deltaampD::lox deltaampDh2::lox delta ampDh3::lox after 18 hrs by broth microdilution method; type: functional; conditions: PAO1, 18 h
How it was run: as §4

[31] = molecular target: Beta-lactamase (Pseudomonas aeruginosa (strain ATCC 15692 / PAO1 / 1C / PRS 101 / LMG12228)) (UniProt P24735); assay: Activity of beta-lactamase AmpC in Pseudomonas aeruginosa PAO1 assessed as nitrocefin hydrolysis after 3 hrs by spectrophotometric analysis
How it was run: as §6

[32] = molecular target: Beta-lactamase (Pseudomonas aeruginosa (strain ATCC 15692 / PAO1 / 1C / PRS 101 / LMG12228)) (UniProt P24735); assay: Activity of beta-lactamase AmpC in Pseudomonas aeruginosa PAO1 harboring deltaampD::lox deltaampDh2::lox deltaampDh3::lox deltanagZ::Gm assessed as nitrocefin hydrolysis after 3 hrs by spectrophotometric analysis
How it was run: as §6

[33] = molecular target: Beta-lactamase (Pseudomonas aeruginosa (strain ATCC 15692 / PAO1 / 1C / PRS 101 / LMG12228)) (UniProt P24735); assay: Activity of beta-lactamase AmpC in Pseudomonas aeruginosa nagZ gene-deficient PAO1 assessed as nitrocefin hydrolysis after 3 hrs by spectrophotometric analysis
How it was run: as §6

[34] = system: Pseudomonas aeruginosa; assay: Antimicrobial activity against nagZ gene-deficient Pseudomonas aeruginosa PAO1 harboring wild type nagZ gene after 18 hrs by broth microdilution method; type: functional; conditions: PAO1, 18 h

Structure (SMILES): CO/N=C(\C(=O)N[C@@H]1C(=O)N2C(C(=O)[O-])=C(C[N+]3(C)CCCC3)CS[C@H]12)c1csc(N)n1
Ratio [1]: 4 | MIC [2]: 3 µg/mL (≈ 6.24 µM) | MIC [3]: 0.5 µg/mL (≈ 1.04 µM) | MIC [4]: 0.38 µg/mL (≈ 0.791 µM) | MIC [5]: 12 µg/mL (≈ 25 µM)

Ki [6]: 3.5 µM
Structure (SMILES): CCC(CC)C(=O)N[C@H]1/C(=N/OC(=O)Nc2ccccc2)O[C@H](CO)[C@@H](O)[C@@H]1O

Structure (SMILES): C[C@H]1[C@H](NC(=O)/C(=N\OC(C)(C)C(=O)O)c2csc(N)n2)C(=O)N1S(=O)(=O)O [AZTREONAM]
MIC [7]: 6 µg/mL (≈ 13.8 µM) | MIC [8]: 0.5 µg/mL (≈ 1.15 µM) | MIC [9]: 8 µg/mL | MIC [10]: 0.25 µg/mL (≈ 0.574 µM) | MIC [11]: 0.25 µg/mL | MIC [12]: 3 µg/mL | MIC [2]: 4 µg/mL (≈ 9.19 µM) | MIC [13]: 16 µg/mL (≈ 36.7 µM) | inhibition zone (IZ) [14]: 14 mm | inhibition zone (IZ) [15]: 15.1 mm | MIC [16]: 12 µg/mL | MIC [17]: 1 µg/mL (≈ 2.3 µM) | MIC [18]: 0.25 µg/mL | inhibition zone (IZ) [19]: 10.7 mm | MIC [20]: 16 µg/mL (≈ 36.7 µM) | MIC [21]: 1 µg/mL (≈ 2.3 µM) | MIC [22]: 6 µg/mL (≈ 13.8 µM) | MIC [23]: 0.75 µg/mL | MIC [24]: 1.5 µg/mL (≈ 3.44 µM) | MIC [25]: 0.25 µg/mL | MIC [26]: 8 µg/mL

Structure (SMILES): CO[C@@]1(NC(=O)Cc2cccs2)C(=O)N2C(C(=O)O)=C(COC(N)=O)CS[C@@H]21 [CEFOXITIN]
MIC [27]: 600 µg/mL (≈ 1400 µM) | MIC [28]: 3200 µg/mL (≈ 7490 µM) | MIC [10]: 800 µg/mL (≈ 1870 µM) | Activity [29]: 3940 nmol | MIC [21]: 1600 µg/mL (≈ 3740 µM) | MIC [30]: 3200 µg/mL (≈ 7490 µM) | Activity [31]: 230 nmol | Activity [32]: 1020 nmol | Activity [33]: 95 nmol | MIC [34]: 1200 µg/mL (≈ 2810 µM)
